{"source": "ChEMBL document CHEMBL1649446", "about": "“Comparative antipneumococcal activities of sulopenem and other drugs” (2009)", "format_in_all_cases": "functional", "key": {"[1]": {"tested_on": "Streptococcus pneumoniae", "experiment": "Antimicrobial activity against Streptococcus pneumoniae 4 by time-kill analysis in presence of beta-lactamase inhibitor clavulanic acid"}, "[2]": {"tested_on": "Streptococcus pneumoniae", "experiment": "Antimicrobial activity against Streptococcus pneumoniae isolate 1424 by agar dilution method", "outline": "(§1)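 Agar dilution MIC on Mueller-Hinton agar with 5% sheep blood, inocula 10^4 CFU/spot; amoxicillin-clavulanate combined 1:2; S. pneumoniae ATCC 49619 quality control each run.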"}, "[3]": {"tested_on": "Streptococcus pneumoniae", "experiment": "Antimicrobial activity against penicillin-resistant Streptococcus pneumoniae by agar dilution method in presence of beta-lactamase inhibitor clavulanic acid", "outline": "(§2)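 Agar dilution MIC on Mueller-Hinton agar with 5% sheep blood at 10^4 CFU/spot. Clavulanate combined with amoxicillin 1:2. Control S. pneumoniae ATCC 49619 included in each run. Penicillin categories: intermediate 0.125–1.0 μg/ml, resistant 2.0–16.0 μg/ml. MIC50/MIC90 taken across strain sets, including 45 drug-resistant serotype 19A isolates.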"}, "[4]": {"tested_on": "Streptococcus pneumoniae", "experiment": "Antimicrobial activity against Streptococcus pneumoniae isolate 3587 by agar dilution method"}, "[5]": {"tested_on": "Streptococcus pneumoniae", "experiment": "Antimicrobial activity against penicillin-resistant Streptococcus pneumoniae by agar dilution method", "outline": "as §1"}, "[6]": {"tested_on": "Streptococcus pneumoniae", "experiment": "Antimicrobial activity against Streptococcus pneumoniae 8 by time-kill analysis in presence of beta-lactamase inhibitor clavulanic acid"}, "[7]": {"tested_on": "Streptococcus pneumoniae", "experiment": "Antimicrobial activity against penicillin-susceptible Streptococcus pneumoniae by agar dilution method in presence of beta-lactamase inhibitor clavulanic acid"}, "[8]": {"tested_on": "Streptococcus pneumoniae", "experiment": "Antimicrobial activity against Streptococcus pneumoniae isolate 3412 by agar dilution method", "outline": "as §1"}, "[9]": {"tested_on": "Streptococcus pneumoniae", "experiment": "Antimicrobial activity against Streptococcus pneumoniae 1 by time-kill analysis in presence of beta-lactamase inhibitor clavulanic acid"}, "[10]": {"tested_on": "Streptococcus pneumoniae", "experiment": "Antimicrobial activity against Streptococcus pneumoniae 10 by time-kill analysis", "outline": "(§3)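 Time-kill in cation-adjusted Mueller-Hinton broth with 5% lysed horse blood; inocula 5 × 105 to 5 × 10^6 CFU/ml; drugs at MIC, 2× and 4× MIC; 35°C shaking water bath; viable counts at 0, 3, 6, 12, 24 h. Bactericidal = ≥3 log10 CFU/ml (99.9%) drop from original inoculum; 90%/99%/99.9% killing scored per strain.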"}, "[11]": {"tested_on": "Streptococcus pneumoniae", "experiment": "Antimicrobial activity against Streptococcus pneumoniae isolate 2617 by agar dilution method", "outline": "as §1"}, "[12]": {"tested_on": "Streptococcus pneumoniae", "experiment": "Antimicrobial activity against Streptococcus pneumoniae isolate 2880 by agar dilution method", "outline": "as §1"}, "[13]": {"tested_on": "Streptococcus pneumoniae", "experiment": "Antimicrobial activity against penicillin-intermediate Streptococcus pneumoniae by agar dilution method"}, "[14]": {"tested_on": "Streptococcus pneumoniae", "experiment": "Antimicrobial activity against Streptococcus pneumoniae isolate 4755 by agar dilution method", "outline": "as §1"}, "[15]": {"tested_on": "Streptococcus pneumoniae", "experiment": "Antimicrobial activity against Streptococcus pneumoniae 10 by time-kill analysis in presence of beta-lactamase inhibitor clavulanic acid"}, "[16]": {"tested_on": "Streptococcus pneumoniae", "experiment": "Antimicrobial activity against Streptococcus pneumoniae 11 by time-kill analysis in presence of beta-lactamase inhibitor clavulanic acid"}, "[17]": {"tested_on": "Streptococcus pneumoniae", "experiment": "Antimicrobial activity against Streptococcus pneumoniae 19A by agar dilution method in presence of beta-lactamase inhibitor clavulanic acid", "outline": "as §2"}, "[18]": {"tested_on": "Streptococcus pneumoniae", "experiment": "Antimicrobial activity against Streptococcus pneumoniae isolate 1147 by agar dilution method", "outline": "as §1"}, "[19]": {"tested_on": "Streptococcus pneumoniae", "experiment": "Antimicrobial activity against Streptococcus pneumoniae 5 by time-kill analysis", "outline": "as §3, with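 “12 and” for “12,”, “if” for “=”, “reduction” for “drop”, “90% and 99%” for “90%/99%/99.9%”, “also scored.” for “scored per strain.”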"}, "[20]": {"tested_on": "Streptococcus pneumoniae", "experiment": "Antimicrobial activity against Streptococcus pneumoniae 2 by time-kill analysis in presence of beta-lactamase inhibitor clavulanic acid"}, "[21]": {"tested_on": "Streptococcus pneumoniae", "experiment": "Antimicrobial activity against Streptococcus pneumoniae isolate 3681 by agar dilution method", "outline": "as §1"}, "[22]": {"tested_on": "Streptococcus pneumoniae", "experiment": "Antimicrobial activity against Streptococcus pneumoniae 4 by time-kill analysis", "outline": "as §3"}, "[23]": {"tested_on": "Streptococcus pneumoniae", "experiment": "Antimicrobial activity against Streptococcus pneumoniae isolate 2688 by agar dilution method", "outline": "as §1"}, "[24]": {"tested_on": "Streptococcus pneumoniae", "experiment": "Antimicrobial activity against Streptococcus pneumoniae isolate 3374 by agar dilution method", "outline": "as §1"}, "[25]": {"tested_on": "Streptococcus pneumoniae", "experiment": "Antimicrobial activity against Streptococcus pneumoniae isolate 3455 by agar dilution method"}, "[26]": {"tested_on": "Streptococcus pneumoniae", "experiment": "Antimicrobial activity against Streptococcus pneumoniae isolate 3791 by agar dilution method", "outline": "as §1"}, "[27]": {"tested_on": "Streptococcus pneumoniae", "experiment": "Antimicrobial activity against Streptococcus pneumoniae 19A by agar dilution method", "outline": "as §1"}, "[28]": {"tested_on": "Streptococcus pneumoniae", "experiment": "Antimicrobial activity against Streptococcus pneumoniae isolate 2874 by agar dilution method", "outline": "as §1"}, "[29]": {"tested_on": "Streptococcus pneumoniae", "experiment": "Antimicrobial activity against Streptococcus pneumoniae 5 by time-kill analysis in presence of beta-lactamase inhibitor clavulanic acid"}}, "data": [{"smiles": "CC1(C)S[C@@H]2[C@H](NC(=O)[C@H](N)c3ccc(O)cc3)C(=O)N2[C@H]1C(=O)O", "note": "[AMOXICILLIN]", "values": [{"measurement": "MIC", "setting": "[1]", "result": 2, "unit": "µg/mL"}, {"measurement": "MIC", "setting": "[2]", "result": 8, "unit": "µg/mL"}, {"measurement": "MIC50", "setting": "[3]", "result": 2, "unit": "µg/mL"}, {"measurement": "MIC90", "setting": "[3]", "result": 4, "unit": "µg/mL"}, {"measurement": "MIC", "setting": "[4]", "result": 1, "unit": "µg/mL"}, {"measurement": "MIC50", "setting": "[5]", "result": 2, "unit": "µg/mL"}, {"measurement": "MIC90", "setting": "[5]", "result": 8, "unit": "µg/mL"}, {"measurement": "MIC", "setting": "[6]", "result": 2, "unit": "µg/mL"}, {"measurement": "MIC50", "setting": "[7]", "result": 0.03, "unit": "µg/mL"}, {"measurement": "MIC90", "setting": "[7]", "result": 0.03, "unit": "µg/mL"}, {"measurement": "MIC", "setting": "[8]", "result": 4, "unit": "µg/mL"}, {"measurement": "MIC", "setting": "[9]", "result": 0.03, "unit": "µg/mL"}, {"measurement": "MIC", "setting": "[10]", "result": 0.06, "unit": "µg/mL"}, {"measurement": "MIC", "setting": "[11]", "result": 1, "unit": "µg/mL"}, {"measurement": "MIC", "setting": "[12]", "result": 0.125, "unit": "µg/mL"}, {"measurement": "MIC50", "setting": "[13]", "result": 0.25, "unit": "µg/mL"}, {"measurement": "MIC90", "setting": "[13]", "result": 1, "unit": "µg/mL"}, {"measurement": "MIC", "setting": "[14]", "result": 4, "unit": "µg/mL"}, {"measurement": "MIC", "setting": "[15]", "result": 0.06, "unit": "µg/mL"}, {"measurement": "MIC", "setting": "[16]", "result": 2, "unit": "µg/mL"}, {"measurement": "MIC50", "setting": "[17]", "result": 8, "unit": "µg/mL"}, {"measurement": "MIC90", "setting": "[17]", "result": 8, "unit": "µg/mL"}, {"measurement": "MIC", "setting": "[18]", "result": 4, "unit": "µg/mL"}, {"measurement": "MIC", "setting": "[19]", "result": 8, "unit": "µg/mL"}, {"measurement": "MIC", "setting": "[20]", "result": 0.03, "unit": "µg/mL"}, {"measurement": "MIC", "setting": "[21]", "result": 2, "unit": "µg/mL"}, {"measurement": "MIC", "setting": "[22]", "result": 2, "unit": "µg/mL"}, {"measurement": "MIC", "setting": "[23]", "result": 16, "unit": "µg/mL"}, {"measurement": "MIC", "setting": "[24]", "result": 1, "unit": "µg/mL"}, {"measurement": "MIC", "setting": "[25]", "result": 8, "unit": "µg/mL"}, {"measurement": "MIC", "setting": "[26]", "result": 2, "unit": "µg/mL"}, {"measurement": "MIC50", "setting": "[27]", "result": 8, "unit": "µg/mL"}, {"measurement": "MIC90", "setting": "[27]", "result": 8, "unit": "µg/mL"}, {"measurement": "MIC", "setting": "[28]", "result": 0.5, "unit": "µg/mL"}, {"measurement": "MIC", "setting": "[29]", "result": 8, "unit": "µg/mL"}]}]}
